This note sets out measurements from ChEMBL document CHEMBL1143610, “Applying linear interaction energy method for rational design of noncompetitive allosteric inhibitors of the sarco- and endoplasmic reticulum calcium-ATPase” (J Med Chem, 2005).

Assay [1] concerns the target T1, Sarcoplasmic/endoplasmic reticulum calcium ATPase 1 (Homo sapiens, UniProt O14983). Kind of assay: Inhibitory potency against sarco- endoplasmic reticulum calcium-ATPase in relative to thapsigargin (Experimental).
Target sequence in this assay (O14983 whole entry, looked up): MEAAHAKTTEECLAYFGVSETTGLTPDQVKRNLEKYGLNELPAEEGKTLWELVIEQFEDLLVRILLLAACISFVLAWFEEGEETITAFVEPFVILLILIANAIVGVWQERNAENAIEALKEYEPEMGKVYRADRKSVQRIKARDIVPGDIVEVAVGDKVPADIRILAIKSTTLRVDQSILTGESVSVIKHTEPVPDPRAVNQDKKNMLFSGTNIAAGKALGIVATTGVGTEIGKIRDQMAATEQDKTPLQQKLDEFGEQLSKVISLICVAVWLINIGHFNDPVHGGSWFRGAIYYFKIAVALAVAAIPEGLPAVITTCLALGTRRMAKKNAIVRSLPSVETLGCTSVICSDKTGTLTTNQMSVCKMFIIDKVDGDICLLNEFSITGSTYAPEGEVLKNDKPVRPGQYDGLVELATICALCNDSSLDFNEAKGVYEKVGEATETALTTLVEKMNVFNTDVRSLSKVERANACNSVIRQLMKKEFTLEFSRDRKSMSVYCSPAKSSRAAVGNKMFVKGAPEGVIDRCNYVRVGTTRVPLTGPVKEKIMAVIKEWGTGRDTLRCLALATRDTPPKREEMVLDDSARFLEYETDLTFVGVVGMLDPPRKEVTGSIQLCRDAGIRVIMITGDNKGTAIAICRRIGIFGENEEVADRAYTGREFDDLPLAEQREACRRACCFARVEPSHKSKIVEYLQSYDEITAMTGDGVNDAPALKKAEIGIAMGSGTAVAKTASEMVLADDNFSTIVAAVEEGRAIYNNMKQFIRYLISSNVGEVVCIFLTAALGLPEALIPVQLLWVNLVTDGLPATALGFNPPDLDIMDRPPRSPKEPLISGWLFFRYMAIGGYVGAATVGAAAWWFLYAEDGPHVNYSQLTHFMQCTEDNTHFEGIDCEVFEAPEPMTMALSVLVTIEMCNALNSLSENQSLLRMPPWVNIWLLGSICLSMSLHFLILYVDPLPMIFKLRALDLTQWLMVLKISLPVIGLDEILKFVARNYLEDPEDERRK
The target in assay [2] is T1, Sarcoplasmic/endoplasmic reticulum calcium ATPase 1. The assay can be described thus: Inhibitory activity against sarco- endoplasmic reticulum calcium-ATPase.
Target sequence in this assay (O14983 whole entry): as the sequence (O14983 whole entry, looked up) above
For assay [3] the target is unchanged. The assay can be described thus: Inhibitory potency against sarco- endoplasmic reticulum calcium-ATPase in relative to thapsigargin by using SGB-LIE method. In short, it runs like this:
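SGB-LIE computation with a surface generalized Born continuum solvent. SERCA coordinates came from one TG-bound monomer of PDB 1IWO, truncated to the transmembrane domain, lumen and the near-membrane cytoplasmic part. Histidine protonation was set to favour H-bonds. Ligands were superimposed on bound TG, with O-8 side chains in the hydrophobic channel. Vacuum minimisation held protein atoms fixed except nonpolar H. LIE parameters were fitted to experimental data for 20 training analogues.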
Target sequence in this assay (O14983 whole entry, looked up): as above

Molecules are shown by their SMILES.

Regarding `CCCCCCCC(=O)O[C@@H]1C(=O)C(C)=C2[C@H]1[C@@](C)(OC(C)=O)C[C@H](OC(=O)CCC(=O)Nc1ccc(C)c(N)c1)[C@@]1(O)[C@H]2OC(=O)[C@@]1(C)O`, the RIC50 in assay [1] came out at 0.004; in assay [3], 0.0006. For the same compound, in assay [2], the IC50 is 9.04 µM.
